Assay results taken from ChEMBL document CHEMBL1138555, “N-acylated and N,N'-diacylated imidazolidine-2-thione derivatives and N,N'-diacylated tetrahydropyrimidine-2(1H)-thione analogues: synthesis and antiproliferative activity” (Eur J Med Chem, 2009).

Assays:
CAKI-1 = assay: Growth inhibition of human Caki1 cells after 48 hrs by sulforhodamine B assay; format: functional; conditions: CAKI-1, 48 h
In short: (§1)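 NCI screen panel. Five 10-fold concentrations from 10^-4 to 10^-8 M. Exposure for the last 48 h of a 72 h incubation. Growth estimated by sulforhodamine B protein assay. GI50 is the concentration giving 50% growth inhibition. Where that level was not reached or was exceeded, the value is given as above or below the highest or lowest concentration tested.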

SNB-19 = assay: Growth inhibition of human SNB19 cells after 48 hrs by sulforhodamine B assay; format: functional; conditions: SNB-19, 48 h
In short: (§2)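 NCI in vitro panel screen. Compounds tested at five 10-fold dilutions, 10^-4 to 10^-8 M. Cells in 96-well plates were exposed for the last 48 h of a 72 h incubation. Viability/growth was read by sulforhodamine B protein assay. GI50 is the concentration giving 50% growth inhibition. Values beyond the tested range are reported as greater or less than the maximum or minimum concentration.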

ACHN = assay: Growth inhibition of human ACHN cells after 48 hrs by sulforhodamine B assay; format: functional; in short: as §1
A549 = assay: Growth inhibition of human A549 cells after 48 hrs by sulforhodamine B assay; format: functional; conditions: A549, 48 h; in short: as §1
SK-MEL-5 = assay: Growth inhibition of human SK-MEL-5 cells after 48 hrs by sulforhodamine B assay; format: functional; conditions: SK-MEL-5, 48 h; in short: as §1
MT4 = assay: Antiproliferative activity against human MT4 cells assessed as reduction of growth by MTT assay; format: functional, cell-based
In short: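 MT-4 lymphoblastoid T cells (ATCC) in RPMI 1640 with 10% FCS, penicillin/streptomycin, checked for mycoplasma. 1 × 10⁴ mock-infected cells per well with serial dilutions from a 100 mM DMSO stock. Incubated 4 days at 37 °C, viable cells counted by MTT. IC50 versus untreated controls by linear regression. Mean of three separate experiments.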

UACC-62 = assay: Growth inhibition of human UACC62 cells after 48 hrs by sulforhodamine B assay; format: functional; conditions: UACC-62, 48 h; in short: as §2
OVCAR-3 = assay: Growth inhibition of human OVCAR-3 cells after 48 hrs by sulforhodamine B assay; format: functional; conditions: OVCAR-3, 48 h; in short: as §1
EKVX = assay: Growth inhibition of human EKVX cells after 48 hrs by sulforhodamine B assay; format: functional; in short: as §1
NCI-H460 = assay: Growth inhibition of human NCI-H460 cells after 48 hrs by sulforhodamine B assay; format: functional; conditions: NCI-H460, 48 h; in short: as §1
SF-295 = assay: Growth inhibition of human SF295 cells after 48 hrs by sulforhodamine B assay; format: functional; conditions: SF-295, 48 h; in short: as §1
[1] = Growth inhibition of human […] cells after 48 hrs by sulforhodamine B assay; format: functional; in short: as §1
IGROV-1 = assay: Growth inhibition of human IGROV1 cells after 48 hrs by sulforhodamine B assay; format: functional; conditions: IGROV-1, 48 h; in short: as §1
PC-3 = assay: Growth inhibition of human PC3 cells after 48 hrs by sulforhodamine B assay; format: functional; conditions: PC-3, 48 h; in short: as §1
MOLT-4 = assay: Growth inhibition of human MOLT4 cells after 48 hrs by sulforhodamine B assay; format: functional; conditions: MOLT-4, 48 h; in short: as §1
MCF7 = assay: Growth inhibition of human MCF7 cells after 48 hrs by sulforhodamine B assay; format: functional; conditions: MCF7, 48 h; in short: as §1
RXF 393 = assay: Growth inhibition of human RXF393 cells after 48 hrs by sulforhodamine B assay; format: functional; conditions: RXF 393, 48 h; in short: as §1
T47D = assay: Growth inhibition of human T47D cells after 48 hrs by sulforhodamine B assay; format: functional; in short: as §2
SF-268 = assay: Growth inhibition of human SF268 cells after 48 hrs by sulforhodamine B assay; format: functional; conditions: SF-268, 48 h; in short: as §1
HCT-15 = assay: Growth inhibition of human HCT15 cells after 48 hrs by sulforhodamine B assay; format: functional; conditions: HCT-15, 48 h; in short: as §1
SW-620 = assay: Growth inhibition of human SW620 cells after 48 hrs by sulforhodamine B assay; format: functional; conditions: SW-620, 48 h; in short: as §2
Malme-3M = assay: Growth inhibition of human MALME-3M cells after 48 hrs by sulforhodamine B assay; format: functional; in short: as §1
SK-OV-3 = assay: Growth inhibition of human SKOV3 cells after 48 hrs by sulforhodamine B assay; format: functional; conditions: SK-OV-3, 48 h; in short: as §1
LOX IMVI = assay: Growth inhibition of human LOXIMVI cells after 48 hrs by sulforhodamine B assay; format: functional; in short: as §1
U-251 = assay: Growth inhibition of human U251 cells after 48 hrs by sulforhodamine B assay; format: functional; conditions: U-251, 48 h; in short: as §2
KM12 = assay: Growth inhibition of human KM12 cells after 48 hrs by sulforhodamine B assay; format: functional; conditions: KM12, 48 h; in short: as §1
NCI-H23 = assay: Growth inhibition of human NCI-H23 cells after 48 hrs by sulforhodamine B assay; format: functional; conditions: NCI-H23, 48 h; in short: as §1
SK-MEL-2 = assay: Growth inhibition of human SK-MEL-2 cells after 48 hrs by sulforhodamine B assay; format: functional; conditions: SK-MEL-2, 48 h; in short: as §1
SR = assay: Growth inhibition of human SR cells after 48 hrs by sulforhodamine B assay; format: functional; in short: as §2
OVCAR-4 = assay: Growth inhibition of human OVCAR4 cells after 48 hrs by sulforhodamine B assay; format: functional; conditions: OVCAR-4, 48 h; in short: as §1
OVCAR-8 = assay: Growth inhibition of human OVCAR8 cells after 48 hrs by sulforhodamine B assay; format: functional; conditions: OVCAR-8, 48 h; in short: as §1
HL-60(TB) = assay: Growth inhibition of human HL-60(TB) cells after 48 hrs by sulforhodamine B assay; format: functional; conditions: HL-60, 48 h
In short: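 NCI 60-cell-line screen protocol: cells exposed to compound at five 10-fold dilutions from 10^-4 to 10^-8 M for the last 48 h of a 72 h incubation. Sulforhodamine B protein assay estimated viability/growth. GI50 (50% growth inhibition) derived; where not reached or exceeded, reported as greater or less than the highest or lowest concentration tested.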

UO-31 = assay: Growth inhibition of human UO31 cells after 48 hrs by sulforhodamine B assay; format: functional; conditions: UO-31, 48 h; in short: as §2
SN12C = assay: Growth inhibition of human SN12C cells after 48 hrs by sulforhodamine B assay; format: functional; in short: as §2
MDA-MB-231 = assay: Growth inhibition of human MDA-MB-231 cells after 48 hrs by sulforhodamine B assay; format: functional; conditions: MDA-MB-231, 48 h; in short: as §1
HT-29 = assay: Growth inhibition of human HT-29 cells after 48 hrs by sulforhodamine B assay; format: functional; conditions: HT-29, 48 h; in short: as §1
CCRF-CEM = assay: Growth inhibition of human CCRF-CEM cells after 48 hrs by sulforhodamine B assay; format: functional; in short: as §1
BT-549 = assay: Growth inhibition of human BT549 cells after 48 hrs by sulforhodamine B assay; format: functional; conditions: BT-549, 48 h; in short: as §1
K562 = assay: Growth inhibition of human K562 cells after 48 hrs by sulforhodamine B assay; format: functional; conditions: K562, 48 h; in short: as §1
NCI-H322M = assay: Growth inhibition of human NCI-H322M cells after 48 hrs by sulforhodamine B assay; format: functional; in short: as §1
DU-145 = assay: Growth inhibition of human DU145 cells after 48 hrs by sulforhodamine B assay; format: functional; conditions: DU-145, 48 h; in short: as §1
HOP-92 = assay: Growth inhibition of human HOP92 cells after 48 hrs by sulforhodamine B assay; format: functional; conditions: HOP-92, 48 h; in short: as §1
SK-MEL-28 = assay: Growth inhibition of human SK-MEL-28 cells after 48 hrs by sulforhodamine B assay; format: functional; conditions: SK-MEL-28, 48 h; in short: as §1
MDA-MB-435 = assay: Growth inhibition of human MDA-MB-435 cells after 48 hrs by sulforhodamine B assay; format: functional; conditions: MDA-MB-435, 48 h; in short: as §1
COLO 205 = assay: Growth inhibition of human COLO205 cells after 48 hrs by sulforhodamine B assay; format: functional; conditions: COLO 205, 48 h; in short: as §1
SF-539 = assay: Growth inhibition of human SF539 cells after 48 hrs by sulforhodamine B assay; format: functional; conditions: SF-539, 48 h; in short: as §1
TK-10 = assay: Growth inhibition of human TK10 cells after 48 hrs by sulforhodamine B assay; format: functional; conditions: TK-10, 48 h; in short: as §2
SNB-75 = assay: Growth inhibition of human SNB75 cells after 48 hrs by sulforhodamine B assay; format: functional; conditions: SNB-75, 48 h; in short: as §2

Compound `N#CC(C#N)=CN1CCN(C(=O)c2ccco2)C1=S` has a GI50 (CAKI-1) of 4.8 µM, a GI50 (SNB-19) of 38.7 µM and a GI50 (ACHN) of 9.4 µM. The GI50 (A549) was 13.5 µM, the GI50 (SK-MEL-5) was 2.9 µM and the IC50 (MT4) was 4.4 µM. It also gave a GI50 (UACC-62) of 8.8 µM, a GI50 (OVCAR-3) of 11.2 µM and a GI50 (EKVX) of 11.9 µM. It also gave a GI50 (NCI-H460) of 3.3 µM, a GI50 (SF-295) of 31.3 µM and a GI50 [1] of 4.5 µM. The GI50 (IGROV-1) was 6.6 µM, the GI50 (PC-3) was 17.2 µM and the GI50 (MOLT-4) was 5.2 µM. It also gave a GI50 (MCF7) of 3.5 µM, a GI50 (RXF 393) of 2.6 µM and a GI50 (T47D) of 21.2 µM. For the same compound, the GI50 (SF-268) was 31.4 µM, the GI50 (HCT-15) was 5.2 µM and the GI50 (SW-620) was 5.6 µM. It also gave a GI50 (Malme-3M) of 47.8 µM, a GI50 (SK-OV-3) of 33.1 µM and a GI50 (LOX IMVI) of 3.3 µM. The GI50 (U-251) was 6.6 µM, the GI50 (KM12) was 4.1 µM and the GI50 (NCI-H23) was 5.8 µM. The GI50 (SK-MEL-2) was 4.3 µM, the GI50 (SR) was 2 µM and the GI50 (OVCAR-4) was 20.1 µM. It also gave a GI50 (OVCAR-8) of 14.6 µM, a GI50 (HL-60(TB)) of 19.8 µM and a GI50 (UO-31) of 10.5 µM. For the same compound, the GI50 (SN12C) was 3.1 µM, the GI50 (MDA-MB-231) was 2.9 µM and the GI50 (HT-29) was 27.7 µM. The GI50 (CCRF-CEM) was 79.7 µM, the GI50 (BT-549) was 6.9 µM and the GI50 (K562) was 6.6 µM. It also gave a GI50 (NCI-H322M) of 15.5 µM, a GI50 (DU-145) of 5.5 µM and a GI50 (HOP-92) of 22.4 µM. The GI50 (SK-MEL-28) was 12.5 µM, the GI50 (MDA-MB-435) was 5.3 µM and the GI50 (COLO 205) was 16.5 µM. The GI50 (SF-539) was 2.5 µM, the GI50 (TK-10) was 4.6 µM and the GI50 (SNB-75) was 40.6 µM.
